Test results published in paper PMC2532710 (Nucleic Acids Research, 2008).

Columns and labels:
[1] = system: fork substrate with only the leading strand; experiment: 2-AP fluorescence quenching, leading strand fork; type: binding
Outline: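 Substrates were annealed from oligos (boiled 5 min, slow-cooled), gel-purified on native 12% PAGE and quantified spectrophotometrically. After ≥10 min equilibration, emission was read at 330–430 nm (excitation 315 nm). Adenine-substituted spectra were subtracted, and fold decrease at 370 nm was taken versus no peptide.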

[2] = system: central thymine bases of HJ; details: bound to HJ; cited from earlier work
Oligo = experiment: 2-AP titration Kd, oligo; type: binding; details: Kd ratio, n = 1
Outline: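 Each substrate carried 2-AP at strand 4, position 2 and was used at 0.1 μM in 20 mM Tris-HCl pH 7.8, 25 mM NaCl, 1 mM EDTA, 1.6% DMSO at 24°C. Peptide dimer added in 2-fold steps from 0.003125 μM, 3 min each. Excitation 315 nm, emission 330–430 nm. Adenine background subtracted, 365–375 nm averaged. Fc fitted by least squares to pooled 2–3 dilution series. Value given as Kd relative to HJ Kd.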

For (WRWYCR)2 (disulfide), the “fold decrease in 2-AP fluorescence at 370 nm” value (“fold decrease” below) ([1]; Lead-1AP1 (central base), 0.05 μM dimer, 0.25:1) was 1.0 fold, the “fold decrease” value ([1]; Lead-1AP1 (central base), 1.6 μM dimer, 8:1) was 1.3 fold and the “fold decrease” value ([1]; Lead-4AP1 (central base), 0.05 μM dimer, 0.25:1) was 1.0 fold. For the same substance, the “fold decrease” value ([1]; Lead-4AP1 (central base), 0.8 μM dimer, 4:1) was 1.3 fold, the “fold decrease” value ([1]; Lead-4AP1 (central base), 1.6 μM dimer, 8:1) was 1.7 fold and the “2-AP quenching” value ([1]; Lead-4AP1, Lead-4AP2 and Lead-4AP3) was “all quenched by the peptide”. The “fold decrease” value ([1]; Lead-4AP2 (central base), 0.05 μM dimer, 0.25:1) was 1.0 fold, the “fold decrease” value ([1]; Lead-4AP2 (central base), 0.8 μM dimer, 4:1) was 1.2 fold and the “fold decrease” value ([1]; Lead-4AP3, 0.05 μM dimer, 0.25:1) was 1.0 fold. For the same substance, the “fold decrease” value ([1]; Lead-4AP3, 0.8 μM dimer, 4:1) was 1.2 fold, the “fold decrease” value ([1]; Lead-4AP4, 0.2 μM dimer, 1:1) was 1.0 fold and the “fold decrease” value ([1]; Lead-4AP4, 1.6 μM dimer, 8:1) was 1.2 fold. The “2-AP quenching” value ([1]; Lead-4AP4 and Lead-1AP1) was “less sensitive”, the “increase in KMnO4 sensitivity of central thymine bases” value [2] was ~2 fold and the “Fold reduced versus HJ” value (Oligo) was 51.1.
